Assay [1] relates to D54. In words: Cytotoxic activity against human D54 cells assessed as reduction in cell viability incubated for 48 hrs in presence of ZSTK474 by alamar blue assay. The assay is classed as functional, cell-based. The gist of the method:
(§1)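 Cells grown in RPMI with 10% heat-inactivated FBS and 1% penicillin/streptomycin/glutamine at 37 °C, 5% CO2. Compounds made as 10 mM DMSO stocks, serially diluted in RPMI. Controls received media with 1% DMSO. Viability read by AlamarBlue fluorescence 48 h after dosing. Combination treatments used co-administered single agents.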
For orientation: Alamar Blue is a resazurin reagent that responds to reducing activity.

The test system of assay [2] is A549. In words: Cytotoxic activity against human A549 cells assessed as reduction in cell viability incubated for 48 hrs by alamar blue assay. The assay is classed as functional, cell-based. The gist of the method: as §1
Assay [3] deals with D54. In words: Cytotoxic activity against human D54 cells assessed as reduction in cell viability incubated for 48 hrs by alamar blue assay. The assay is classed as functional, cell-based. The method, boiled down:
as §1

In assay [4] the target is T1, Dual specificity mitogen-activated protein kinase kinase 1 (Homo sapiens, UniProt Q02750). In words: Inhibition of purified MEK1 (unknown origin) assessed as reduction in phosphorylation of inactive Erk2 incubated for 30 mins by Kinase-Glo luminescent kinase assay. Background: In Kinase-Glo more light means more ATP remaining.
Assay [5] is described as follows: Inhibition of PI3K (unknown origin) assessed as reduction in lipid kinase activity by fluorescence-based Adapta TR-FRET assay. More on the design: species or system Homo sapiens. (In general: In TR-FRET formats the signal depends on donor and acceptor labels being close together.)
Assay [6] concerns Mus musculus. In words: In-vivo inhibition of PI3K in human D54 cells xenografted nude Foxn1nu mouse assessed as reduction in tumor AKT phosphorylation at 375 mg/kg, po dosed 2 hrs before mouse sacrifice by Western blot method. The assay is classed as functional. The gist of the method:
(§2)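 Five-week-old athymic nude Foxn1nu mice given s.c. flank injections of 1×10^6 cells in 50% RPMI/50% Matrigel (n=2 per tumor type). At about 150 mm³ tumor volume, mice were fasted 4 h, then dosed by oral gavage with 375 mg/kg in DMSO:HPBCD (3:2) or vehicle. Sacrifice at 2 h. Excised tumors analysed by western blot for pERK1/2 and pAKT.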

Assay [7] concerns the target T1, Dual specificity mitogen-activated protein kinase kinase 1. The experiment in a line: Inhibition of MEK1 in human A549 cells assessed as inhibition of ERK1/2 phosphorylation at 1 to 25 uM incubated for 1 hr by Western blotting. The assay is classed as cell-based. The method, boiled down:
(§3)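 Cells seeded 24 h before treatment, then exposed to compounds for 1 h; DMSO vehicle control. Lysis in NP-40 buffer (1% NP40, 150 mM NaCl, 25 mM Tris pH 8.0) with protease and phosphatase inhibitors. Protein measured by Lowry. Equal protein run on 4-12% Bis-Tris gels and blotted. Probes: pERK1/2 (Thr202/Tyr204), pAKT (S473), total ERK/AKT, β-actin; ECL detection.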

In assay [8] the test system is D54. The experiment in a line: Inhibition of PI3K in human D54 cells assessed as inhibition of AKT phosphorylation at 1 to 25 uM incubated for 1 hr by Western blotting. The assay is classed as cell-based. The method, boiled down:
as §3

For assay [9], the system named is A549. In words: Inhibition of PI3K in human A549 cells assessed as inhibition of AKT phosphorylation at 1 to 25 uM incubated for 1 hr by Western blotting. The assay is classed as cell-based. The gist of the method: as §3
The subject of assay [10] is Mus musculus. In words: In-vivo inhibition of MEK1 in human D54 cells xenografted nude Foxn1nu mouse assessed as reduction in tumor ERK1/2 phosphorylation at 375 mg/kg, po dosed 2 hrs before mouse sacrifice by Western blot method. The assay is classed as functional. The method, boiled down:
as §2

In assay [11] the target is T1, Dual specificity mitogen-activated protein kinase kinase 1. The experiment in a line: Inhibition of MEK1 in human D54 cells assessed as inhibition of ERK1/2 phosphorylation at 1 to 25 uM incubated for 1 hr by Western blotting. The assay is classed as cell-based. The method, boiled down:
as §3

The test system of assay [12] is Mus musculus. In words: In-vivo inhibition of MEK1 in human D54 cells xenografted nude Foxn1nu mouse assessed as reduction in tumor ERK1/2 phosphorylation dosed through oral gavage 2 hrs before mouse sacrifice by Western blot method. The assay is classed as functional, organism-based. The gist of the method: as §2
For assay [13], the system named is Mus musculus. In words: In-vivo inhibition of PI3K in human A549 cells xenografted nude Foxn1nu mouse assessed as reduction in tumor AKT phosphorylation dosed through oral gavage 2 hrs before mouse sacrifice by Western blot method. The assay is classed as functional, organism-based. The method, boiled down: as §2
In assay [14] the test system is Mus musculus. In words: In-vivo inhibition of PI3K in human D54 cells xenografted nude Foxn1nu mouse assessed as reduction in tumor AKT phosphorylation dosed through oral gavage 2 hrs before mouse sacrifice by Western blot method. The assay is classed as functional, organism-based. The gist of the method:
as §2

In assay [15] the test system is Mus musculus. The experiment in a line: In-vivo inhibition of MEK1 in human A549 cells xenografted nude Foxn1nu mouse assessed as reduction in tumor ERK1/2 phosphorylation dosed through oral gavage 2 hrs before mouse sacrifice by Western blot method. The assay is classed as functional, organism-based. The gist of the method: as §2
Assay [16] has as its target Dual specificity mitogen-activated protein kinase kinase 1 (Mus musculus, UniProt P31938). In words: Inhibition of MEK1 in mouse C26 cells assessed as inhibition of ERK1/2 phosphorylation incubated for 1 hr by Western blotting. The assay is classed as cell-based.
Assay [17] deals with D54. In words: Cytotoxic activity against human D54 cells assessed as reduction in cell viability incubated for 48 hrs in presence of PD0325901 by alamar blue assay. The assay is classed as functional, cell-based. The method, boiled down: as §1

Activity calls are given as the source filed them. The rule behind the calls is not given here.

Broadly, the IC50 is the concentration needed to halve the response being measured. A word on the inhibition in vivo: it is the drop in the measured response relative to a control, in per cent.

T1 sequence (Q02750 whole entry): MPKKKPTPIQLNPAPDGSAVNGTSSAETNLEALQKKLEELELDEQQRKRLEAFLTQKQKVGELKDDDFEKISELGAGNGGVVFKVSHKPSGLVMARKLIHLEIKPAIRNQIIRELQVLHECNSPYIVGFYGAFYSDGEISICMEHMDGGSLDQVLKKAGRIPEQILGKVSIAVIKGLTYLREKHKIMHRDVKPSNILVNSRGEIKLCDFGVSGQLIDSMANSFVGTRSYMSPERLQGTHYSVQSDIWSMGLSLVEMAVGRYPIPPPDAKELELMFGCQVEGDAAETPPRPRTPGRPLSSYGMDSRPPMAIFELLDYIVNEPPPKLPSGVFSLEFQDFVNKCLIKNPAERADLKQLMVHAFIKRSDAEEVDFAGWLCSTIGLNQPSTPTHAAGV
Chain of Dual specificity mitogen-activated protein kinase kinase 1 (Mus musculus, UniProt P31938) (P31938 whole entry): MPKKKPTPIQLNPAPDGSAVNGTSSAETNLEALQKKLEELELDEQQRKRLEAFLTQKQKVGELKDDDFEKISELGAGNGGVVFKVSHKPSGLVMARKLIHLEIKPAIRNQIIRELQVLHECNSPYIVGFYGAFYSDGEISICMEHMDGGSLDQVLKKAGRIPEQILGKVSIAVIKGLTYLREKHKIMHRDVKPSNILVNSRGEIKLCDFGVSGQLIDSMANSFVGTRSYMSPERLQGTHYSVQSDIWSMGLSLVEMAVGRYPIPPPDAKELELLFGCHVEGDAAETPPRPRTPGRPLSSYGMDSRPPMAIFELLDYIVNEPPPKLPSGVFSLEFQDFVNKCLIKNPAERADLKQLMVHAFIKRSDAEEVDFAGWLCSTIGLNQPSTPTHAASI

In the case of `O=C(NOC[C@H](O)CO)c1ccc(F)c(F)c1Nc1ccc(I)cc1F`, in the assay with D54 [1], the result was Active. Moreover, the inhibition entry with A549 [2] and with D54 [3] was “Dose-dependent effect” in each case.
As for `O=C(NOCCOCCOCCOCCN1CCN(c2nc(N3CCOCC3)nc(-n3c(C(F)F)nc4ccccc43)n2)CC1)c1ccc(F)c(F)c1Nc1ccc(I)cc1F`, the inhibition result with A549 [2] and in the assay with D54 [3] was “Dose-dependent effect” each time. For the same compound, the IC50 in [4] came to 0.015 nM; in [5], 191 nM. Besides, the inhibition in vivo at 375 mg/kg in the assay on Mus musculus [6] amounted to 67%; in the assay on Mus musculus [10], 95%. The inhibition entry (in [7]; with D54 [8]; in the assay on A549 [9]; in assay [11]) was “Active” throughout.
On to `O=C(CNCCONC(=O)c1ccc(F)c(F)c1Nc1ccc(I)cc1F)NCCCCCC(=O)N1CCN(c2nc(N3CCOCC3)nc(-n3c(C(F)F)nc4ccccc43)n2)CC1`, for which the inhibition result in the assay on A549 [2] and in the assay with D54 [3] was “Dose-dependent effect” in each case. The inhibition result (in assay [7]; with D54 [8]; with A549 [9]; in [11]) was “Active” in each case.
In the case of `O=C(NOCCNCCCCS(=O)(=O)N1CCN(c2nc(N3CCOCC3)nc(-n3c(C(F)F)nc4ccccc43)n2)CC1)c1ccc(F)c(F)c1Nc1ccc(I)cc1F`, the inhibition result with A549 [2] and in the assay on D54 [3] was “Dose-dependent effect” each time. For the same compound, in assay [5], the IC50 came to 285 nM. For the same compound, the inhibition entry in [7] and in assay [11] was “Active” each time.
For `O=C(NOCCNCCCCCC(=O)N1CCN(c2nc(N3CCOCC3)nc(-n3c(C(F)F)nc4ccccc43)n2)CC1)c1ccc(F)c(F)c1Nc1ccc(I)cc1F`, the inhibition entry (with Mus musculus [12]; in the assay on Mus musculus [13]; in assay [7]; with D54 [8]; in the assay on A549 [9]; in the assay with Mus musculus [14]) was “Active” each time. Further, the inhibition result (in [11]; with Mus musculus [15]) was “Active” throughout. Besides, the inhibition result in the assay on A549 [2] and in the assay on D54 [3] was “Dose-dependent effect” each time.
For `CNCCONC(=O)c1ccc(F)c(F)c1Nc1ccc(I)cc1F`, in [16], the IC50 was 20 nM.
Regarding `FC(F)c1nc2ccccc2n1-c1nc(N2CCOCC2)nc(N2CCOCC2)n1`, the inhibition entry with A549 [2] and in the assay on D54 [3] was “Dose-dependent effect” each time. Besides, the outcome with D54 [17] was Active.
